Reference: ChEMBL document CHEMBL1275556, “High prevalence of plasmid-mediated quinolone resistance genes qnr and aac(6')-Ib-cr in clinical isolates of Enterobacteriaceae from nine teaching hospitals in China” (2008)
Converted amounts (≈) assume the structure as drawn.

How the values were obtained:
Citrobacter freundii [1] = assay: Antimicrobial activity against aac(6')-Ib-cr-positive Citrobacter freundii PU55 harboring GyrA T83I, ParC S80I mutant, wild-type GyrB, qnrA genes by agar dilution method; format: functional
In short: (§1)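 MICs were determined by the CLSI agar dilution method (M7-A7) and interpreted against CLSI M100-S17 breakpoints.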

Citrobacter freundii [2] = assay: Antimicrobial activity against aac(6')-Ib-cr-positive Citrobacter freundii TJ15 harboring GyrA T83I, ParC S80I mutant, wild-type GyrB, qnrB genes by agar dilution method; format: functional; in short: as §1
Citrobacter freundii [3] = assay: Antimicrobial activity against aac(6')-Ib-cr-positive Citrobacter freundii PU55T harboring wild-type GyrA, ParC, GyrB and qnrA genes by agar dilution method
Klebsiella pneumoniae [4] = assay: Antimicrobial activity against aac(6')-Ib-cr-positive Klebsiella pneumoniae WH99 harboring wild-type GyrA, ParC, GyrB and qnrB genes by agar dilution method; format: functional
In short: (§2)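 MICs were determined on clinical isolates by CLSI agar dilution (M7-A7) and interpreted against CLSI M100-S17 breakpoints.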

Klebsiella pneumoniae [5] = assay: Antimicrobial activity against aac(6')-Ib-cr-positive Klebsiella pneumoniae SY26 harboring GyrA S83I, ParC S80I mutant, wild-type GyrB and qnrB genes by agar dilution method; format: functional; in short: as §2
Citrobacter freundii [6] = assay: Antimicrobial activity against aac(6')-Ib-cr-positive Citrobacter freundii JN1T by agar dilution method; format: functional; in short: as §1
Klebsiella pneumoniae [7] = assay: Antimicrobial activity against aac(6')-Ib-cr-negative Klebsiella pneumoniae SY22 harboring GyrA S83I, ParC S80I mutant, wild-type GyrB and qnrS genes by agar dilution method; format: functional; in short: as §1
Klebsiella pneumoniae [8] = assay: Antimicrobial activity against aac(6')-Ib-cr-positive Klebsiella pneumoniae JN41T harboring qnrB gene by agar dilution method; format: functional
In short: (§3)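 Transconjugants were made by conjugating a qnr/aac(6')-Ib-cr donor with azide-resistant E. coli J53. Selection used Trypticase soy agar with sodium azide 150 µg/ml and sulfamethoxazole 180 µg/ml. […] MICs were read by CLSI agar dilution (M7-A7) and interpreted per M100-S17.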

Klebsiella pneumoniae [9] = assay: Antimicrobial activity against aac(6')-Ib-cr-positive Klebsiella pneumoniae JN132T harboring qnrB gene by agar dilution method; format: functional; in short: as §3
Citrobacter freundii [10] = assay: Antimicrobial activity against aac(6')-Ib-cr-positive Citrobacter freundii JN1 harboring GyrA T83I, ParC S80I mutant, wild-type GyrB and qnrA genes by agar dilution method; format: functional; in short: as §1
Klebsiella pneumoniae [11] = assay: Antimicrobial activity against aac(6')-Ib-cr-positive Klebsiella pneumoniae JN132 harboring GyrA S83I, ParC S80I mutant, wild-type GyrB and qnrB genes by agar dilution method; format: functional; in short: as §2
Klebsiella pneumoniae [12] = assay: Antimicrobial activity against aac(6')-Ib-cr-positive Klebsiella pneumoniae GZ40T harboring qnrB gene by agar dilution method
Citrobacter freundii [13] = assay: Antimicrobial activity against aac(6')-Ib-cr-negative Citrobacter freundii JN64 harboring GyrA T83I, wild-type ParC, GyrB and qnrA genes by agar dilution method; format: functional; in short: as §1
Citrobacter freundii [14] = assay: Antimicrobial activity against aac(6')-Ib-cr-positive Citrobacter freundii JS33T harboring qnrA gene by agar dilution method; format: functional; in short: as §1
Citrobacter freundii [15] = assay: Antimicrobial activity against aac(6')-Ib-cr-positive Citrobacter freundii JS33 harboring GyrA T83I mutant, wild-type ParC, GyrB, qnrA and qnrB genes by agar dilution method; format: functional; in short: as §1
Klebsiella pneumoniae [16] = assay: Antimicrobial activity against aac(6')-Ib-cr-positive Klebsiella pneumoniae GZ40 harboring GyrA S83I, ParC S80I mutant, wild-type GyrB and qnrB genes by agar dilution method; format: functional; in short: as §1
Klebsiella pneumoniae [17] = assay: Antimicrobial activity against aac(6')-Ib-cr-negative Klebsiella pneumoniae SY22T harboring qnrS gene by agar dilution method; format: functional; in short: as §1
Klebsiella pneumoniae [18] = assay: Antimicrobial activity against aac(6')-Ib-cr-positive Klebsiella pneumoniae SY26T harboring wild-type GyrA, ParC, GyrB and qnrB genes by agar dilution method; format: functional
In short: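 Transconjugants were made by conjugating a qnr/aac(6')-Ib-cr donor with azide-resistant E. coli J53. MICs were read by CLSI agar dilution (M7-A7) and interpreted per M100-S17.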

Klebsiella pneumoniae [19] = assay: Antimicrobial activity against aac(6')-Ib-cr-positive Klebsiella pneumoniae JN41 harboring GyrA S83I, ParC S80I mutant, wild-type GyrB and qnrB genes by agar dilution method; format: functional; in short: as §2
Klebsiella pneumoniae [20] = assay: Antimicrobial activity against aac(6')-Ib-cr-positive Klebsiella pneumoniae WH99T harboring qnrB gene by agar dilution method; format: functional; in short: as §3

Compound: O=C(O)c1cn(C2CC2)c2cc(N3CCNCC3)c(F)cc2c1=O [CIPROFLOXACIN]
- MIC (Citrobacter freundii [1]): > 32 µg/mL
- MIC (Citrobacter freundii [2]): 16 µg/mL (≈ 48.3 µM)
- MIC (Citrobacter freundii [3]): 1 µg/mL (≈ 3.02 µM)
- MIC (Klebsiella pneumoniae [4]): 2 µg/mL (≈ 6.04 µM)
- MIC (Klebsiella pneumoniae [5]): > 32 µg/mL
- MIC (Citrobacter freundii [6]): 1 µg/mL (≈ 3.02 µM)
- MIC (Klebsiella pneumoniae [7]): > 32 µg/mL
- MIC (Klebsiella pneumoniae [8]): 0.5 µg/mL (≈ 1.51 µM)
- MIC (Klebsiella pneumoniae [9]): 1 µg/mL (≈ 3.02 µM)
- MIC (Citrobacter freundii [10]): > 32 µg/mL
- MIC (Klebsiella pneumoniae [11]): > 32 µg/mL
- MIC (Klebsiella pneumoniae [12]): 1 µg/mL (≈ 3.02 µM)
- MIC (Citrobacter freundii [13]): 8 µg/mL (≈ 24.1 µM)
- MIC (Citrobacter freundii [14]): 0.5 µg/mL (≈ 1.51 µM)
- MIC (Citrobacter freundii [15]): 4 µg/mL (≈ 12.1 µM)
- MIC (Klebsiella pneumoniae [16]): > 32 µg/mL
- MIC (Klebsiella pneumoniae [17]): 0.5 µg/mL (≈ 1.51 µM)
- MIC (Klebsiella pneumoniae [18]): 0.5 µg/mL (≈ 1.51 µM)
- MIC (Klebsiella pneumoniae [19]): > 32 µg/mL
- MIC (Klebsiella pneumoniae [20]): 1 µg/mL (≈ 3.02 µM)
